Results on 4 compounds are retold here after paper PMC3110074 (ACS chemical neuroscience, 2011).

Like-named read-outs stand apart in the source and are kept apart here. Some results are limits rather than exact numbers.

The conditions of data set [1]: cited from earlier work.
In data set [2] the test system is TH positive neurons in the SNpc. To be noted: intraperitoneal injection; cited from earlier work.
Data set [3] concerns the target CYP P450 2C8 (Homo sapiens, UniProt P10632). Put plainly: P450 inhibition 2C8. To be noted: read-out: IC50 CYP450 2C8. Type of data set: in vitro ADME.
A short description of data set [4]: Plasma protein binding, rat. Type of data set: in vitro ADME.
Data set [5] deals with primary mesencephalic dopaminergic neurons exposed to MPP+. It is filed as cell-based, Sprague Dawley rat. To be noted: for neuroprotective effect (TH-positive neurons): 10 μM MPP+ for 48 hr. The method, boiled down: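 Ventral mesencephalon from E14 Sprague-Dawley rat embryos was trypsinised (0.25%, 5 min, 37 °C) and triturated. Cells were plated at 200 000/well on poly-D-lysine/laminin in DMEM/10% HIFBS, then switched after 2 h to SATO selection medium for 5 days with daily changes. Test compound (10–1000 nM) was added 15 min before 10 μM MPP+, with 48 h at 37 °C/5% CO2. Cells were fixed in 4% PFA and TH+ neurons counted blinded. Four wells per concentration, three biological replicates; one-way ANOVA.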

The target of data set [6] is KIT (Homo sapiens, UniProt P10721). Put plainly: Ambit kinase panel screen, KIT. Type of data set: binding. To be noted: suggested from Ambit panel at 3 μM.
Data set [7] in a line: Plasma protein binding, human. Type of data set: in vitro ADME.
Data set [8] addresses KIT V559D (Homo sapiens, UniProt P10721, V559D). In words: Ambit kinase panel screen, KIT V559D. Type of data set: binding. As to conditions: suggested from Ambit panel at 3 μM.
Data set [9] has as its target CYP P450 2D6 (Homo sapiens, UniProt P10635). Put plainly: P450 inhibition 2D6. Type of data set: in vitro ADME. To be noted: read-out: IC50 CYP450 2D6.
In data set [10] the test system is p-c-jun in substantia nigra tissue lysate. Put plainly: ELISA for p-c-jun target modulation after MPTP. Type of data set: in vivo, C57BL/6J mice. To be noted: MPTP-treated mice. The gist of the method:
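Male C57BL/6J mice (11 weeks, 25–30 g) got the test compound orally 30 min before the first of repeated i.p. MPTP-HCl doses given at 2 h intervals, and were killed 7 h after the first MPTP dose. SN nuclear extracts were made with protease and phosphatase inhibitors and protein was measured by BCA. Phospho-c-jun Ser63 in 30 μg protein was read by ELISA in duplicate against a recombinant p-c-jun standard curve. Groups were compared by two-tailed unpaired t test.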

Data set [11] in a line: Microsomal stability, human. To be noted: human liver microsomes. It is filed as in vitro ADME. (In general: Liver microsomes are vesicles of endoplasmic reticulum, rich in cytochrome P450 enzymes.)
In data set [12] the target is PDGFR-β (Homo sapiens, UniProt P09619). Put plainly: Ambit kinase panel screen, PDGFR-β. To be noted: suggested from Ambit panel at 3 μM. It is filed as binding.
Chain of PDGFR-β (P09619 33-1106): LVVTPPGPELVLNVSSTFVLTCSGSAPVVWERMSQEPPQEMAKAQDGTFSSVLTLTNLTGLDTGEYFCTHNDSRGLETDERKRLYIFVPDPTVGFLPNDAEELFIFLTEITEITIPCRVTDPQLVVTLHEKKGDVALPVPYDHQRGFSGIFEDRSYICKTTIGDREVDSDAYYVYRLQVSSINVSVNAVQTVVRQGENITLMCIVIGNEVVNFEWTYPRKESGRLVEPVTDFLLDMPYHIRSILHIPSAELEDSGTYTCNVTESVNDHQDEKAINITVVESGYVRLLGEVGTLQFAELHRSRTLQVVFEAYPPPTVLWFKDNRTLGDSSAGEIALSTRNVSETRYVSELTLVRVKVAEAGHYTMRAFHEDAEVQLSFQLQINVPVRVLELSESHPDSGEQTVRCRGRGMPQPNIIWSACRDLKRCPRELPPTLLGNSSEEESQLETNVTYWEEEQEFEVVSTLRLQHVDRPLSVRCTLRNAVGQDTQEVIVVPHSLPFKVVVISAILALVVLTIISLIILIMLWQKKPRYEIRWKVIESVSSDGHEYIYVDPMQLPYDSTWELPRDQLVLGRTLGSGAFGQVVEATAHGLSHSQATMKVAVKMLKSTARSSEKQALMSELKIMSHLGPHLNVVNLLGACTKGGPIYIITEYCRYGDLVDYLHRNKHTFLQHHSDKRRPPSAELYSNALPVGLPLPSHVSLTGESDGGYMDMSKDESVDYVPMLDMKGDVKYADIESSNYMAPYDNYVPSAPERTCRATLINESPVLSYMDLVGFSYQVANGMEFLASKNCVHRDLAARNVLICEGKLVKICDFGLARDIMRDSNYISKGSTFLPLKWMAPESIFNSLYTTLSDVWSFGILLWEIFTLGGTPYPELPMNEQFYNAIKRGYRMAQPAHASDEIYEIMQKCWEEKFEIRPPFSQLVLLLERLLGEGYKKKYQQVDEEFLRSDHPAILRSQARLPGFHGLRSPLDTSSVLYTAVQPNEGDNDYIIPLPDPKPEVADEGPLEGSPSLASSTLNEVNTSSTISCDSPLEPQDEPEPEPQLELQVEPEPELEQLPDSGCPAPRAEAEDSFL
Data set [13] relates to p-c-jun in TH-positive neurons of the SNpc. Put plainly: Immunohistochemistry for TH and p-c-jun after MPTP. Type of data set: in vivo, C57BL/6J mice. To be noted: single oral dose 30 mg/kg, seven hr. The gist of the method:
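The test compound was given orally 30 min before repeated i.p. MPTP-HCl (2 h intervals) to male C57BL/6J mice, which were killed 7 h after the first MPTP dose; three mice per group. 16 μm SN sections (bregma −3.0) were incubated overnight at 4 °C with sheep anti-TH (1:50) and rabbit anti-p-c-jun Ser73 (1:100), then 2 h with Alexa 594/488 secondaries (1:500). DAPI was used for normalisation. TH+ neurons with nuclear p-c-jun were counted.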

The target in data set [14] is monoamine oxidase A (MAO-A) (Homo sapiens, UniProt P21397). Put plainly: MAO-A inhibition. Type of data set: biochemical. As to conditions: read-out: IC50 MAO-A.
Data set [15] has as its target CYP P450 2E1 (Homo sapiens, UniProt P05181). Put plainly: P450 inhibition 2E1. It is filed as in vitro ADME. As to conditions: read-out: IC50 CYP450 2E1.
Data set [16] deals with CYP P450 2A6 (Homo sapiens, UniProt P11509). Put plainly: P450 inhibition 2A6. Type of data set: in vitro ADME. To be noted: read-out: IC50 CYP450 2A6.
Chain of CYP P450 2A6 (P11509 whole entry): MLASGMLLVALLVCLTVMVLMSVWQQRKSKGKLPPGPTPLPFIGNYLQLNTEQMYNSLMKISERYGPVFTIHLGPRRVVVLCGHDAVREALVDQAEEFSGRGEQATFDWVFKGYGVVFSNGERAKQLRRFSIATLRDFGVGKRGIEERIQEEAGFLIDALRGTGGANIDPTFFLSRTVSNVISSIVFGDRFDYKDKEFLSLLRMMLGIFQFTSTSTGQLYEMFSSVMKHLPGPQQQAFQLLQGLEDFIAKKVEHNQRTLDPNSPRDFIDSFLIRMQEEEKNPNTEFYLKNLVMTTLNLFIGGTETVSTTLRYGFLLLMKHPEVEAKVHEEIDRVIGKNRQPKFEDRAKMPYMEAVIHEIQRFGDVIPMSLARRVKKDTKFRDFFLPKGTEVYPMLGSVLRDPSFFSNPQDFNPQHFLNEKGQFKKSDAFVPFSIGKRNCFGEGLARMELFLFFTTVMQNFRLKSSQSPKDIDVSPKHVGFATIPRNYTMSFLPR
In data set [17] the target is CYP P450 2C19 (Homo sapiens, UniProt P33261). To be noted: read-out: IC50 CYP450 2C19.
In data set [18] the target is CYP P450 3A4 (Homo sapiens, UniProt P08684). To be noted: read-out: IC50 CYP450 3A4.
For data set [19], the target named is G2019S LRRK2 (Homo sapiens, UniProt Q5S007, G2019S). Put plainly: G2019S LRRK2 inhibition. Type of data set: biochemical. As to conditions: up to 10 μM.
For data set [20], the target named is CYP P450 2C9 (Homo sapiens, UniProt P11712). As to conditions: read-out: IC50 CYP450 2C9.
Data set [21] concerns the target CYP P450 1A2 (Homo sapiens, UniProt P05177). Put plainly: P450 inhibition 1A2. Type of data set: in vitro ADME. To be noted: read-out: IC50 CYP450 1A2.
For data set [22], the target named is monoamine oxidase B (MAO-B) (Homo sapiens, UniProt P27338). In words: MAO-B inhibition. Type of data set: biochemical. As to conditions: read-out: IC50 MAO-B.
Data set [23] can be described thus: Plasma protein binding, mouse. Type of data set: in vitro ADME.
In data set [24] the test system is c-jun phosphorylation in ventral midbrain. In words: Western blot for phospho-c-jun after MPTP. It is filed as in vivo, C57BL/6J mice. As to conditions: MPTP-treated mice, 20 mg/kg oral. The method, boiled down:
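Mice received the test compound orally 30 min before the first i.p. MPTP-HCl dose and were killed 7 h after that dose; two saline, three MPTP and two MPTP+compound mice. Ventral midbrain was dissected and lysed, and 30 μg nuclear-fraction protein was immunoblotted for phospho-c-jun.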

Data set [25] is described as follows: Mouse brain penetration time course. Type of data set: in vivo, C57Bl6 mice. As to conditions: mice, single oral dose 30 mg/kg.
The subject of data set [26] is striatal catecholamine levels. Put plainly: Striatal dopamine, DOPAC and HVA levels after MPTP. It is filed as in vivo, C57BL/6J mice. To be noted: MPTP-treated mice, 30 mg/kg, 7 days.
Data set [27] in a line: Microsomal stability, rat. Type of data set: in vitro ADME. To be noted: rat liver microsomes.
The subject of data set [28] is 347 kinases. Put plainly: Ambit kinase panel screen. To be noted: 3 μM. It is filed as binding.
Data set [29] has as its target TYK2 (Homo sapiens, UniProt P29597). Put plainly: Ambit kinase panel screen, TYK2. Type of data set: binding. To be noted: suggested from Ambit panel at 3 μM.
The nature of data set [30]: Plasma protein binding, monkey. Type of data set: in vitro ADME.
In data set [31] the target is P-glycoprotein (PGP) (Homo sapiens, UniProt P08183). Put plainly: P-glycoprotein substrate assessment. Type of data set: in vitro ADME.
The nature of data set [32]: Rat pharmacokinetics. Type of data set: in vivo, Sprague-Dawley rats. As to conditions: rats. The gist of the method:
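Sprague-Dawley rats (n = 3) were dosed 1 mg/kg i.v. or 2 mg/kg by oral gavage. Blood was drawn into EDTA at 5, 15 and 30 min and at 1, 2, 4, 6 and 8 h. Plasma proteins were precipitated with acetonitrile and the test compound quantified by LC-MS/MS. Noncompartmental analysis gave CL, oral bioavailability, Cmax, AUC, t1/2 and Vd.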

A short description of data set [33]: Microsomal stability, mouse. Type of data set: in vitro ADME. To be noted: mouse liver microsomes.
The target in data set [34] is Leucine Rich repeat Kinase 2 (LRRK2) (Homo sapiens, UniProt Q5S007). In words: LRRK2 inhibition. Type of data set: biochemical. To be noted: up to 10 μM.
In data set [35] the target is CYP P450 2B6 (Homo sapiens, UniProt P20813). In words: P450 inhibition 2B6. It is filed as in vitro ADME. As to conditions: read-out: IC50 CYP450 2B6.
Chain of CYP P450 2B6 (P20813 whole entry): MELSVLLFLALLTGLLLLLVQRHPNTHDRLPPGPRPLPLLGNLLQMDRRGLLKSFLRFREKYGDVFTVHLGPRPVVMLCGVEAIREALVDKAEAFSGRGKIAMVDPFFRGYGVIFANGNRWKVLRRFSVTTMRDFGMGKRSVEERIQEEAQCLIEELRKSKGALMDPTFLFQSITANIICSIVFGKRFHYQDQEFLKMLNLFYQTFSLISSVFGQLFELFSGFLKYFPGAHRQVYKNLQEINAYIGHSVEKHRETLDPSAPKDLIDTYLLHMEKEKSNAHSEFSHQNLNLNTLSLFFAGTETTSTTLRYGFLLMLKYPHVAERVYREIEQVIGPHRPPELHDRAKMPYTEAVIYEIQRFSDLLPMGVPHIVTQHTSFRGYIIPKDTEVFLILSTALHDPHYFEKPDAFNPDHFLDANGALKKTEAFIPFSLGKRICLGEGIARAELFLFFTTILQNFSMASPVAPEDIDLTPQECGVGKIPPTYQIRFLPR
For data set [36] the following is noted: cited from earlier work. The source holds these as a separate data set.

Broadly, the IC50 is the concentration at which inhibition is half-maximal. As a reminder, the Kd is a measure of binding affinity in units of concentration.

Chain of CYP P450 2E1 (P05181 whole entry): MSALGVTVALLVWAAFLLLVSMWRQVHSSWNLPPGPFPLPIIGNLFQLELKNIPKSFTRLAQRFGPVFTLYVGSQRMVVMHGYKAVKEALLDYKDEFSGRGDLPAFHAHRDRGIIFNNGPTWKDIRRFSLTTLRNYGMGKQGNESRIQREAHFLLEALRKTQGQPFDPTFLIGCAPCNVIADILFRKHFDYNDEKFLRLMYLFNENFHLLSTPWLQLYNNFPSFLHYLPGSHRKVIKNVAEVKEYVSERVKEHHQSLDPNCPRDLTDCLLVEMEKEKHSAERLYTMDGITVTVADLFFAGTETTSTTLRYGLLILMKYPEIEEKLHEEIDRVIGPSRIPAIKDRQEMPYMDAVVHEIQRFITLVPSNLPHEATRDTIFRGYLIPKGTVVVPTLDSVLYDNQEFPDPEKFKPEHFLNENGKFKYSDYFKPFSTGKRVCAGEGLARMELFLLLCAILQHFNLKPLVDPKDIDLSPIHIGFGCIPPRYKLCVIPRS
Chain of CYP P450 2C8 (P10632 whole entry): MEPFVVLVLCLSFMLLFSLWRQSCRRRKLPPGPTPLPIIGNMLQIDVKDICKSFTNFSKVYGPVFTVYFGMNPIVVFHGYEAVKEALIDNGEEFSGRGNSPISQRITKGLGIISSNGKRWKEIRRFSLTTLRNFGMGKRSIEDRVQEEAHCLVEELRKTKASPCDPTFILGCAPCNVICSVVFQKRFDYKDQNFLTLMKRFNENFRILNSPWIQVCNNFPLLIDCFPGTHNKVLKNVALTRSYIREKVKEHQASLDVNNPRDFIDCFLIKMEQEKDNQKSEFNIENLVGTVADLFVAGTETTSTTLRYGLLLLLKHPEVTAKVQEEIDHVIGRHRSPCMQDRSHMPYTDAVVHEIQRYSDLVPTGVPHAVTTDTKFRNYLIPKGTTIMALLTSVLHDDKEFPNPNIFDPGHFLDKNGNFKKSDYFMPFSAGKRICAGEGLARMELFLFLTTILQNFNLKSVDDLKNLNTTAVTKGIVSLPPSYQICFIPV
Chain of KIT V559D (P10721 26-976 V559D): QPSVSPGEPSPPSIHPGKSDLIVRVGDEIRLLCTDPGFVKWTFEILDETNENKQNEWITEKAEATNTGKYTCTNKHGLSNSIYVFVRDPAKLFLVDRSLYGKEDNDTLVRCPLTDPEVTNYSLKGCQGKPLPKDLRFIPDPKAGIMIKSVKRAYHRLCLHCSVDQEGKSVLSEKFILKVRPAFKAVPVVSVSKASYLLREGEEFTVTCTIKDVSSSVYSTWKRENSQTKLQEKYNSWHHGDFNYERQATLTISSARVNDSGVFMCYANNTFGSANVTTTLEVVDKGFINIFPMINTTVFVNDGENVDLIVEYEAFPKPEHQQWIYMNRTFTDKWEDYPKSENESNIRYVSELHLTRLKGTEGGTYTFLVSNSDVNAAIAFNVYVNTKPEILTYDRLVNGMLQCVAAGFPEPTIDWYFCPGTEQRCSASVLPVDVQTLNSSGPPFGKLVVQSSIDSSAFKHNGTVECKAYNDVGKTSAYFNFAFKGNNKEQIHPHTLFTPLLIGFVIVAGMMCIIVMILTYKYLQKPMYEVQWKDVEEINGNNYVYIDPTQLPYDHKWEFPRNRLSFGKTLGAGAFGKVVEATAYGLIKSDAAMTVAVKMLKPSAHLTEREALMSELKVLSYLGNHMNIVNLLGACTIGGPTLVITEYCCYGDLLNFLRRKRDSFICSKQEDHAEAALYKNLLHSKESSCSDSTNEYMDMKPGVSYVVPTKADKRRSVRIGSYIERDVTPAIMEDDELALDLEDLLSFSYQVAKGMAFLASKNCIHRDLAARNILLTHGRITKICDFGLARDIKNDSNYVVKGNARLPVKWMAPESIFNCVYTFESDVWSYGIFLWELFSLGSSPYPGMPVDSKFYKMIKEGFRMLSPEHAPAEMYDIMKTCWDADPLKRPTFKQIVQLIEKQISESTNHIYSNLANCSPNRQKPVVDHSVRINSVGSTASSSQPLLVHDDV
Chain of CYP P450 1A2 (P05177 whole entry): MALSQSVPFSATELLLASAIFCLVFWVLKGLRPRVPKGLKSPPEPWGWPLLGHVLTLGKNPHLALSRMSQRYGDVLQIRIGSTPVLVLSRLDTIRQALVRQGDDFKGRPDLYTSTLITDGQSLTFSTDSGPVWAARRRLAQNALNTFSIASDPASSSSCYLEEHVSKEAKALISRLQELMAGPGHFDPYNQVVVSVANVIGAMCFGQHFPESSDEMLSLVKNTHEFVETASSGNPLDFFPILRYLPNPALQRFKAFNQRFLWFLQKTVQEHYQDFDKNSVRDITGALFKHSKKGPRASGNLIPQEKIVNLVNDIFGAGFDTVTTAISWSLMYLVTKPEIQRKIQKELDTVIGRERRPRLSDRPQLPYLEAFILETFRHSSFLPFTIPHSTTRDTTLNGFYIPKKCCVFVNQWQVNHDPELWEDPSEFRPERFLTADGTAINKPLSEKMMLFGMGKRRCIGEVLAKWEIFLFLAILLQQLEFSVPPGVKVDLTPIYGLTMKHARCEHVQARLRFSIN
Chain of CYP P450 2D6 (P10635 whole entry): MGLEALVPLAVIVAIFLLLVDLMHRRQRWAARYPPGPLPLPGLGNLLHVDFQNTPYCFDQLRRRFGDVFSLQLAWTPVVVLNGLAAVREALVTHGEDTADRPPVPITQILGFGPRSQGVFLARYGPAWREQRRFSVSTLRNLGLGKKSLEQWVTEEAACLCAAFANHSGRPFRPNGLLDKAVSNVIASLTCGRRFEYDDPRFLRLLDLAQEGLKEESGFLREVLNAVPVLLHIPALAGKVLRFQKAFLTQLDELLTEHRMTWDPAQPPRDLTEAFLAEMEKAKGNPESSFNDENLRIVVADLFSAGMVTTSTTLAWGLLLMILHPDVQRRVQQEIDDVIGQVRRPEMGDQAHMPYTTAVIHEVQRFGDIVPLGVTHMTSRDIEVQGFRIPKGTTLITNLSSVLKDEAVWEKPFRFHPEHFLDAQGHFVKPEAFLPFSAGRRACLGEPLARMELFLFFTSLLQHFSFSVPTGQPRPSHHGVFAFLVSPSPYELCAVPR

With `N[C@@H](Cc1ccc(O)c(O)c1)C(=O)O` [L-DOPA, levodopa], the initial response rates in [1] is listed as around 90%.
In the case of `Oc1c2ccccc2c2c3c(cccc13)N=N2` [SP600125], the “protection in the chronic MPTP mouse model” value in data set [2] was “protective”.
Take `Cc1ccc(-c2ncn(-c3ccc(Nc4nccc(-c5cccc(N6CCOCC6)c5)n4)cc3)n2)cn1` [SR-3306]: the IC50 in [3], in data set [9], in data set [14], in [15], in data set [16] and in data set [17] was above 50 µM each time. Moreover, the IC50 in data set [18], in [20], in data set [21], in data set [22] and in data set [35] was above 50 µM throughout. Moreover, the plasma protein binding in data set [4] was found to be 97%; in [7], 88%; in [23] it was 86%; in [30], 96%. Further, the “neuroprotective effect (TH-positive neurons)” value in [5] (300 nM) and in data set [5] (1000 nM) was “greater than 90%” each time. The “effect on number of TH-positive neurons, compound alone” value in data set [5] (1000 nM in the absence of MPP+) is “no effect compared to control”. Besides, the equilibrium dissociation constant (Kd) in data set [6], in data set [8], in [12] and in data set [29] was below 1 µM in each case. Further, the “p-c-jun levels in the ventral midbrain by ELISA” value is “no effect” in [10] (10 mg/kg oral); “statistically significant reduction” in data set [10] (20 mg/kg oral, p< 0.01); “statistically significant reduction” in [10] (30 mg/kg oral, p < 0.001). In addition, the figures for the microsomal stability in data set [11], in data set [27] and in data set [33] were 28 min, 30 min and 26 min, respectively. Besides, the “number of p-c-jun positive cells compared to MPTP treated mice” value in data set [13] was “dramatic decrease (four-fold)”. In addition, the “inhibition of G2019S LRRK2” value in data set [19] is reported as “not inhibited”. In addition, the “phospho-c-jun signal by Western blot” value in [24] was “decrease in the phospho-c-jun signal”. Also, the brain concentration in data set [25] (4 hr) stood at 3000 nM; in [25] (24 hr) it was 230 nM. Further, the “brain concentration above the >90% neuroprotective concentration” value in data set [25] (8 hr) is 7 fold. In addition, the “protection of striatal DOPAC levels” value in data set [26] was “some protection”. In data set [26], the “protection of striatal dopamine levels” value is listed as “not able to demonstrate protection”. In data set [26], the “protection of striatal homovanillic acid (HVA) levels” value was “not able to demonstrate protection”. Moreover, in data set [28], the “number of kinases with any hit” value is 35 out of the 347. For the same compound, the “P-glycoprotein (PGP) substrate” value in [31] is reported as “not a P-glycoprotein (PGP) substrate”. In data set [32] (1 mg/kg i.v.), this compound displayed a clearance rate of 14 mL/min/kg. Besides, the “oral bioavailability (%F)” value in data set [32] (2 mg/kg p.o. vs 1 mg/kg i.v.) is given as 31%. Further, the “inhibition of LRRK2” value in data set [34] is on record as “not inhibited”.
In the case of `C#CCN[C@@H]1CCc2ccccc21` [rasagiline], the neuroprotective disease-modifying effects result in data set [36] (1 mg) was “possible disease-modifying effects”; in [36] (2 mg dose, 1176 subjects) it was “failed to show neuroprotective disease-modifying effects”.
